# M5 PAM – human M5 muscarinic receptor positive allosteric modulators, primary screen, CHO-K1 cells, Fluo-8 calcium fluorescence. hit rate 0.3% among 360,000. CHO-K1 hM5, ACh EC20 PAM; 0% = ACh EC20, 100% = ACh EC100. activation, % at 3 µM. Muscarinic acetylcholine receptor M5 (Homo sapiens), P08912;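 active = activation above the run cutoff, the mean activation of all test compounds plus 3 SD, cut at about 18% in these data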
# Target sequence (P08912 whole entry, looked up): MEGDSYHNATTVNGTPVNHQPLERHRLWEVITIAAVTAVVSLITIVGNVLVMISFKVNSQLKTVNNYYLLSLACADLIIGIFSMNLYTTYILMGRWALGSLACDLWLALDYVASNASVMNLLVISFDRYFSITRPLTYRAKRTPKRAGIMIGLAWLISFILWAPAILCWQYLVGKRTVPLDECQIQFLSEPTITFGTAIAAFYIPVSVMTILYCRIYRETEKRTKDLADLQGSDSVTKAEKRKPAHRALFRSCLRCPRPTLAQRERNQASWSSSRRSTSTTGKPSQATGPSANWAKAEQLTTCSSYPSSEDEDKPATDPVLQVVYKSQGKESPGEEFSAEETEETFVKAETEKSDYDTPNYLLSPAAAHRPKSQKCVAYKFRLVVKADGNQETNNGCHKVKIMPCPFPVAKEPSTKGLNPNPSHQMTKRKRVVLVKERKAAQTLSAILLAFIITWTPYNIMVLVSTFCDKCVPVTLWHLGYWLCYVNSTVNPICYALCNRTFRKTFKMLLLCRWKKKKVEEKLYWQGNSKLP
#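 System: CHO-K1 hM5 cells. Reagent: acetylcholine, EC20 level. Compound dosing: single dose, 3 µM nominal final test concentration. Timing: Post-acetylcholine fluorescence recording 140 s. Detection: Fluo-8 calcium fluorescence. Read-out: % activation, ACh-normalized. Benchmarks: ACh EC20 and EC100 wells. Repeats: singlicate, one well per test compound.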
# M1 ag – human M1 muscarinic receptor agonists, primary screen, Fluo-8 calcium fluorescence, CHO-K1 cells, HTS. Muscarinic acetylcholine receptor M1 (Homo sapiens), P11229. CHO-K1 hM1, agonist mode; 0% DMSO, 100% acetylcholine EC100. activation, % at 3 µM. hit rate 0.33% among 360,000. AID 588814, 2011;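 active = activation above the run's mean compound activation plus 3 SD, cut at about 16% in these data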;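 note: peak over basal fluorescence ratio within a 140 s kinetic read after compound addition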
# M5 antag – human M5 muscarinic receptor antagonists, primary screen, CHO cells, Fluo-8 calcium fluorescence; CHO-hM5 cells, ACh EC80; inhibition, % at 3 µM; hit rate 0.59% among 360,000; AID 624040, 2012;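 active = inhibition above a per-plate cutoff, the mean of that plate's test compounds plus 3 SD, cut at about 27% in these data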;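 note: 0% = acetylcholine EC80 with DMSO and 100% = DMSO without agonist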
# CHRM1 antagonist – human M1 muscarinic receptor antagonists, primary screen, CHO-K1 cells, Fluo-8 calcium fluorescence, 1536-well | Muscarinic acetylcholine receptor M1 (Homo sapiens), P11229 | CHO-K1 hM1, ACh EC80 antagonist | inhibition, % at 3 µM | hit rate 1.3% among 360,000 | AID 588852, 2011;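 active = percent inhibition above its own plate's cutoff, namely the mean of that plate's compound wells plus 3 SD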;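 note: peak over basal fluorescence ratio during 140 s after agonist addition; 0% = ACh EC80 plus DMSO and 100% = DMSO alone without agonist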
# M1 PAM – human M1 muscarinic receptor positive allosteric modulators, primary screen, CHO-K1 cells, Fluo-8 calcium fluorescence, 1536-well; Muscarinic acetylcholine receptor M1 (Homo sapiens), P11229; CHO-K1 hM1, ACh EC20; 0% = ACh EC20, 100% = maximal ACh; activation, % at 3 µM; hit rate 0.088% among 360,000; AID 588819, 2011; in the data active = activation above about 19%, passing the limit was not always enough
# M5 ag – human M5 muscarinic receptor agonists, primary screen, CHO-K1 cells, Fluo-8 calcium fluorescence | Muscarinic acetylcholine receptor M5 (Homo sapiens), P08912 | CHO-K1 hM5 cells; 0% DMSO wells, 100% maximal acetylcholine response | activation, % at 3 µM | hit rate 0.19% among 360,000;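 active = activation above the run's mean over test compounds plus 3 SD, cut at about 23% in these data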;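 note: signal is peak over basal fluorescence ratio across the kinetic read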
# * = called active by the depositor; . = no result shown. The list is not random: actives were taken first. Their share in the collection is about 2.2%.
SMILES,M5 PAM,M1 ag,M5 antag,CHRM1 antagonist,M1 PAM,M5 ag
COC(=O)C1CCCCN1C(=O)c1cc(COc2cccc3cccnc23)on1 (configuration not stated),-3,-3,10,-14,12,-1
COc1ccc(C(CNC(=O)Cc2c(F)cccc2Cl)N2CCCCC2)cc1 (configuration not stated),-23,-7,13,68*,-26,-18
Clc1ccc(OCCn2ccnc2)c(Br)c1,27*,-4,8,-15,4,-12
CCOC(=O)C1CCN(S(=O)(=O)c2ccc(Cl)nc2)CC1,-6,-4,10,28*,-9,0
Cc1ccc(C(O)(CCN2CCCCC2)c2ccccc2)cc1 (configuration not stated),-21,-9,96*,101*,-27,-8
CCc1cc(Cn2nc(-c3ccccc3)cc2C(=O)NCC2CC2)on1,-1,-6,3,-4,4,0
c1ccc(-c2nc(-c3nccc4ccccc34)oc2-c2ccccc2)cc1,-9,-1,19,-3,4,-2
N#C/C(=C/c1ccc(N2CCCCC2)o1)C(=O)Nc1ccc2ccccc2c1,-21,240*,91*,87*,-32,457*
CN1CCC(=NNC(=O)C(=O)Nc2cccc(Br)c2)CC1,-15,-5,32*,-9,8,1
CCC(=O)Nc1ccc(C(=O)CSc2nnc(-c3ccc(NS(=O)(=O)CC)cc3)o2)cc1OC,14,-1,-16,-14,14,7
Cc1ccc(NC(=O)c2cc(N3C(=O)C=CC3=O)ccc2N2CCOCC2)cc1,21*,0,7,-4,4,2
O=S1(=O)CC(O)C(Nc2ccccc2)C1 (configuration not stated),42*,-2,-8,-6,7,-6
CCC(=O)c1ccccc1OCCCN1CCC(Cc2ccccc2)CC1,-28,-3,12,92*,-27,-11
COc1ccccc1N(C)S(=O)(=O)c1ccc(C(=O)N(C)Cc2ccc(OC(F)F)cc2)cc1,-35,0,22,27*,-14,1
CSCC[C@H](NC(=O)C1CCC(CNC(=O)[C@@H]2CCCN2C(=O)OC(C)(C)C)CC1)C(=O)O (some centres not stated),-2,2,2,-9,17,0
Cc1ccc(C(=O)N2CCCC(C(=O)c3cc(F)ccc3F)C2)s1 (configuration not stated),3,-7,1,-6,3,-4
CC(=O)N1CCOc2ccc(S(=O)(=O)N3CC(C)CC(C)C3)cc21 (configuration not stated),-6,1,4,2,-4,-2
O=C(Nc1cccc(NC(=O)c2ccc(Cl)cc2Cl)c1)c1cccnc1,-7,-2,5,-3,6,1
CCOC(=O)C1=C(C)N(CC(C)C)C(=O)/C1=C\c1ccc(OCC(=O)Nc2ccccc2)cc1,-6,-4,7,34*,-20,-3
COc1ccc(NC(=O)CSc2nc(O)cc(=O)n2-c2ccccc2)cc1,16,2,-15,-19,14,0
Cc1ccc(NC(=O)C2(C)CCN2Cc2csc3ccccc23)cc1 (configuration not stated),-18,-9,7,45*,-29,-4
N#Cc1ccccc1S(=O)(=O)N1CCN(c2nc(-c3cccnc3)nc3ccccc23)CC1,-27,-2,22,50*,-19,-1
O=C(c1ccco1)N1CCN(c2ccc(Cl)cc2)CC1,1,12,-2,-11,6,2
O=C(CCC1CCCC1)NCc1cccs1,2,-5,-1,4,-4,-2
CC(OC(=O)c1cc(=O)c2cc(Cl)ccc2o1)C(=O)N1CCCC1 (configuration not stated),1,-1,6,-15,7,2
SMILES,M5 PAM,M1 ag,M5 antag,CHRM1 antagonist,M1 PAM,M5 ag
Cc1ccc(NC(=O)c2cc(-c3cc(Cl)ccc3O)n[nH]2)cc1C,-2,-5,11,-4,0,-3
O=C(CCCOc1ccccc1)NN1C(=O)NC2(CCCCC2)C1=O,-1,-2,3,-7,4,3
COc1ccc(C(=O)NC2CC3CCCC(C2)N3Cc2ccccc2)cc1 (configuration not stated),-5,-9,17,10,-12,-8
CCOC(=O)/C=C/c1cccc(C)c1O,1,.,4,.,.,1
CCCCc1cc(O)c(CCCC)c(O)c1,-16,55*,33*,51*,-16,64*
COc1ccc(C(O)c2nc(-c3ccccc3C)cs2)cc1 (configuration not stated),-4,0,0,1,1,4
Cc1cc(C)c(S(N)(=O)=O)c(C)c1N(C)S(=O)(=O)c1ccccc1,0,-4,-1,-4,10,0
Cc1ccccc1OCCN1CCC(Cc2ccccc2)CC1,-5,-3,5,9,-11,-15
Cn1cnnc1SCC(=O)Nc1ccc(N2CCCCC2)cc1,-1,-7,2,-4,9,-2
Cn1cc(CN2CCCCC2C(=O)Nc2ccc(-n3cccn3)cc2)cn1 (configuration not stated),-7,-5,27*,-12,7,-7
CC(C)N(CCNCC(O)COc1ccc(C(C)(C)c2ccccc2)cc1)C(C)C (configuration not stated),-10,-4,-6,34*,-19,-6
CCc1ccc(S(=O)(=O)Nc2c(C)nc3nc[nH]n3c2=O)cc1,38*,3,4,-4,12,8
CCN1/C(=C/c2ccc3ccccc3[n+]2CCCS(=O)(=O)[O-])C=Cc2cc(C)ccc21,-6,8,14,-10,19,-2
Nc1ccccc1-c1nnc2n1CCCCC2,0,-7,17,-14,11,-5
CN(C)CCCN(Cc1ccccc1)C(=S)Nc1ccc(OC(F)F)cc1,-14,-8,11,55*,-26,-8
O=C(C1CCC(CNS(=O)(=O)c2cccc3nsnc23)CC1)N1CCN(c2ccccn2)CC1 (configuration not stated),-6,-5,4,3,0,2

# Screening results (PubChem)
